# Measured values: ChEMBL document CHEMBL4346654 (Eur J Med Chem, 2019)
# Columns and labels:
# Staphylococcus aureus [1] = experiment: Antibacterial activity against MLS-resistant Staphylococcus aureus PU 32 expressing inducible ermA gene assessed as reduction in microbial growth by CLSI based two-fold broth dilution method; type: functional
# Streptococcus pneumoniae [2] = experiment: Antibacterial activity against erythromycin-susceptible Streptococcus pneumoniae ATCC49619 assessed as reduction in microbial growth by CLSI based two-fold broth dilution method; type: functional
# Streptococcus pneumoniae [3] = experiment: Bactericidal activity against erythromycin-susceptible Streptococcus pneumoniae ATCC49619 pretreated followed by subculture in absence of compound measured after 24 hrs; type: functional
# Method in brief: (§1)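 Isolates were identified by 16S rDNA sequencing. MIC was determined by CLSI-recommended two-fold broth dilution. For MBC, samples from 1–8 fold MIC were transferred to culture medium and subcultured for 24 h without antibiotic.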
# Haemophilus influenzae [4] = experiment: Antibacterial activity against azithromycin-susceptible Haemophilus influenzae ATCC 49247 assessed as reduction in microbial growth by CLSI based two-fold broth dilution method; type: functional
# Streptococcus pneumoniae [5] = experiment: Antibacterial activity against Streptococcus pneumoniae 07P390 expressing constitutive ermB gene assessed as reduction in microbial growth by CLSI based two-fold broth dilution method; type: functional
# Streptococcus pneumoniae [6] = experiment: Antibacterial activity against penicillin-susceptible Streptococcus pneumoniae PU 09 expressing mef gene assessed as reduction in microbial growth by CLSI based two-fold broth dilution method; type: functional
# Streptococcus pneumoniae [7] = experiment: Bactericidal activity against penicillin-susceptible Streptococcus pneumoniae PU 09 expressing mef gene pretreated followed by subculture in absence of compound measured after 24 hrs; type: functional; method in brief: as §1
# Streptococcus pneumoniae [8] = experiment: Selectivity ratio of MBC to MIC for penicillin-susceptible Streptococcus pneumoniae PU 09 expressing mef gene; type: functional; method in brief: as §1
# Streptococcus pneumoniae [9] = experiment: Bactericidal activity against Streptococcus pneumoniae 07P390 expressing constitutive ermB gene pretreated followed by subculture in absence of compound measured after 24 hrs; type: functional; method in brief: as §1
# Streptococcus pneumoniae [10] = experiment: Selectivity ratio of MBC to MIC for Streptococcus pneumoniae 07P390 expressing constitutive ermB gene; type: functional; method in brief: as §1
# Haemophilus influenzae [11] = experiment: Bactericidal activity against azithromycin-susceptible Haemophilus influenzae ATCC 49247 pretreated followed by subculture in absence of compound measured after 24 hrs; type: functional; method in brief: as §1
# Haemophilus influenzae [12] = experiment: Selectivity ratio of MBC to MIC for azithromycin-susceptible Haemophilus influenzae ATCC 49247; type: functional; method in brief: as §1
# Streptococcus pyogenes [13] = experiment: Antibacterial activity against MLS-resistant Streptococcus pyogenes 01-968 expressing inducible ermB gene assessed as reduction in microbial growth by CLSI based two-fold broth dilution method; type: functional
# Streptococcus pyogenes [14] = experiment: Bactericidal activity against MLS-resistant Streptococcus pyogenes 01-968 expressing inducible ermB gene pretreated followed by subculture in absence of compound measured after 24 hrs; type: functional
# Method in brief: (§2)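 MBC assay. Following MIC determination by CLSI standard two-fold broth dilution, samples at 1–8 fold MIC were transferred to fresh culture medium. They were subcultured for 24 h without antibiotic. Isolates were identified by 16S rDNA sequencing. S. aureus ATCC 29213 was used as a control strain.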
# Streptococcus pyogenes [15] = experiment: Selectivity ratio of MBC to MIC for MLS-resistant Streptococcus pyogenes 01-968 expressing inducible ermB gene; type: functional
# Method in brief: (§3)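 MBC/MIC ratio. MIC was measured by CLSI standard two-fold broth dilution. MBC was measured by transferring samples at 1–8 fold MIC to culture medium and subculturing for 24 h without antibiotic. Isolates were identified by 16S rDNA sequencing.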
# Staphylococcus aureus [16] = experiment: Bactericidal activity against MLS/methicillin-resistant Staphylococcus aureus PU 32 expressing inducible ermA gene pretreated followed by subculture in absence of compound measured after 24 hrs; type: functional; method in brief: as §2
# Staphylococcus aureus [17] = experiment: Selectivity ratio of MBC to MIC for MLS/methicillin-resistant Staphylococcus aureus PU 32 expressing inducible ermA gene; type: functional; method in brief: as §3
# Staphylococcus aureus [18] = experiment: Antibacterial activity against MLS-resistant Staphylococcus aureus PU 20 expressing constitutive ermC gene assessed as reduction in microbial growth by CLSI based two-fold broth dilution method; type: functional
# Streptococcus pyogenes [19] = experiment: Antibacterial activity against MLS-resistant Streptococcus pyogenes 12-206 expressing constitutive ermA gene assessed as reduction in microbial growth by CLSI based two-fold broth dilution method; type: functional
# Streptococcus pyogenes [20] = experiment: Bactericidal activity against MLS-resistant Streptococcus pyogenes 12-206 expressing constitutive ermA gene pretreated followed by subculture in absence of compound measured after 24 hrs; type: functional; method in brief: as §2
# Streptococcus pyogenes [21] = experiment: Selectivity ratio of MBC to MIC for MLS-resistant Streptococcus pyogenes 12-206 expressing constitutive ermA gene; type: functional; method in brief: as §3
# Streptococcus pyogenes [22] = experiment: Antibacterial activity against Streptococcus pyogenes 12-207 expressing mef gene assessed as reduction in microbial growth by CLSI based two-fold broth dilution method; type: functional
# Streptococcus pyogenes [23] = experiment: Bactericidal activity against Streptococcus pyogenes 12-207 expressing mef gene pretreated followed by subculture in absence of compound measured after 24 hrs; type: functional; method in brief: as §1
# Streptococcus pyogenes [24] = experiment: Selectivity ratio of MBC to MIC for Streptococcus pyogenes 12-207 expressing mef gene; type: functional; method in brief: as §1
# Moraxella catarrhalis [25] = experiment: Antibacterial activity against erythromycin-susceptible Moraxella catarrhalis 13L332 assessed as reduction in microbial growth by CLSI based two-fold broth dilution method; type: functional
# Moraxella catarrhalis [26] = experiment: Bactericidal activity against erythromycin-susceptible Moraxella catarrhalis 13L332 pretreated followed by subculture in absence of compound measured after 24 hrs; type: functional; method in brief: as §1
# Moraxella catarrhalis [27] = experiment: Selectivity ratio of MBC to MIC for erythromycin-susceptible Moraxella catarrhalis 13L332; type: functional; method in brief: as §1
# [28] = AUCinfinity in Sprague-Dawley rat at 20 mg/kg, po after 0.25 to 24 hrs by LC-MS/MS analysis; type: ADME, organism-based; parameters: dose 20 mg/kg, time infinity, route oral; details: Sprague-Dawley, in vivo
# Method in brief: (§4)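 Male SD rats were given a single 20 mg/Kg oral dose. Blood was sampled at 0.25, 0.5, 1, 2, 4, 6, 8 and 24 h and centrifuged at 2500 g for 5 min at 4 °C. Drug levels were quantified by LC-MS/MS. t1/2, Cmax, Tmax, CL, MRT and AUC were calculated from the concentration–time data.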
# [29] = AUC (0 to t) in Sprague-Dawley rat at 20 mg/kg, po after 0.25 to 24 hrs by LC-MS/MS analysis; type: ADME, organism-based; parameters: time upper 24 hr, dose 20 mg/kg, time lower 0.25 hr, route oral; details: in vivo; method in brief: as §4
# [30] = Systemic plasma clearance in Sprague-Dawley rat at 20 mg/kg, po after 0.25 to 24 hrs by LC-MS/MS analysis; type: ADME, organism-based; method in brief: as §4
# [31] = Half life in Sprague-Dawley rat at 20 mg/kg, po after 0.25 to 24 hrs by LC-MS/MS analysis; type: ADME, organism-based; details: in vivo; method in brief: as §4
# [32] = MRT in Sprague-Dawley rat at 20 mg/kg, po after 0.25 to 24 hrs by LC-MS/MS analysis; type: ADME, organism-based; details: in vivo; method in brief: as §4
# [33] = Tmax in Sprague-Dawley rat at 20 mg/kg, po after 0.25 to 24 hrs by LC-MS/MS analysis; type: ADME, organism-based; details: in vivo; method in brief: as §4
# [34] = Cmax in Sprague-Dawley rat at 20 mg/kg, po after 0.25 to 24 hrs by LC-MS/MS analysis; type: ADME, organism-based; parameters: dose 20 mg/kg, route oral; details: in vivo; method in brief: as §4
# Cytochrome P450 3A4 = Cytochrome P450 3A4 (Homo sapiens, UniProt P08684); experiment: Inhibition of CYP3A4 in human liver microsomes assessed as reduction in metabolite formation using midazolam as substrate incubated for 10 mins in presence of NADPH by HPLC based mass spectrometric method; type: ADME
# Cytochrome P450 3A4, sequence (P08684 whole entry): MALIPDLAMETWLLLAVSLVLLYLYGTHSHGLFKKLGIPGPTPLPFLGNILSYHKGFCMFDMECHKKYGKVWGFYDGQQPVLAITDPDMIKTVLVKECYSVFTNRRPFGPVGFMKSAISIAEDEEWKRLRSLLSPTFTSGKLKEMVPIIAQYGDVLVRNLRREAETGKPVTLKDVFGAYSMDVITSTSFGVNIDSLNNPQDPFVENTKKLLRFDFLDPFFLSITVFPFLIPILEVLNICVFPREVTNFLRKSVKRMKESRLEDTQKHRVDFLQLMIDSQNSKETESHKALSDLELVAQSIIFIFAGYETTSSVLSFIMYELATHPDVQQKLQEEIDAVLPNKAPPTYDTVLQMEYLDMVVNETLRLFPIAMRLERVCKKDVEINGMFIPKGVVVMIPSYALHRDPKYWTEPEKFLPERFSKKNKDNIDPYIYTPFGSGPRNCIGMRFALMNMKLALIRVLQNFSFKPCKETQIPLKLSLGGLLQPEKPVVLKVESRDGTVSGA
# Method in brief: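 Human liver microsome CYP3A4 with midazolam substrate in 0.1 M potassium phosphate buffer was prewarmed at 37 °C for 5 min. Compound and 25 mM NADPH solution (stock) were added, then incubated at 37 °C for 10 min. Ketoconazole served as the positive inhibitor. Metabolite was measured by UPLC–triple quadrupole MS as the metabolite/internal standard peak area ratio, and IC50 was derived by curve fitting.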
# Rattus norvegicus = experiment: Ratio of test compound half life to telithromycin half life in Sprague-Dawley rat at 20 mg/kg, po after 0.25 to 24 hrs by LC-MS/MS analysis; type: ADME, organism-based; details: in vivo
# [35] = Ratio of test compound MRT to telithromycin MRT in Sprague-Dawley rat at 20 mg/kg, po after 0.25 to 24 hrs by LC-MS/MS analysis; type: ADME, organism-based; details: in vivo
# Staphylococcus aureus [36] = experiment: Bactericidal activity against MLS-resistant Staphylococcus aureus PU 20 expressing constitutive ermC gene pretreated followed by subculture in absence of compound measured after 24 hrs; type: functional; method in brief: as §2
# Streptococcus pneumoniae [37] = experiment: Selectivity ratio of MBC to MIC for erythromycin-susceptible Streptococcus pneumoniae ATCC49619; type: functional; method in brief: as §1
Structure (SMILES),MIC (Staphylococcus aureus [1]) [µg/mL],MIC (Haemophilus influenzae [4]) [µg/mL],MIC (Streptococcus pneumoniae [5]) [µg/mL],MIC (Streptococcus pneumoniae [6]) [µg/mL],MBC (Streptococcus pneumoniae [7]) [µg/mL],Selectivity ratio (Streptococcus pneumoniae [8]),MBC (Streptococcus pneumoniae [9]) [µg/mL],Selectivity ratio (Streptococcus pneumoniae [10]),MBC (Haemophilus influenzae [11]) [µg/mL],Selectivity ratio (Haemophilus influenzae [12]),MBC (Streptococcus pyogenes [14]) [µg/mL],Selectivity ratio (Streptococcus pyogenes [15]),MBC (Staphylococcus aureus [16]) [µg/mL],Selectivity ratio (Staphylococcus aureus [17]),MIC (Staphylococcus aureus [18]) [µg/mL],MIC (Streptococcus pyogenes [19]) [µg/mL],MBC (Streptococcus pyogenes [20]) [µg/mL],Selectivity ratio (Streptococcus pyogenes [21]),MIC (Streptococcus pyogenes [22]) [µg/mL],MBC (Streptococcus pyogenes [23]) [µg/mL],also measured
CC[C@H]1OC(=O)[C@@](C)(F)C(=O)[C@H](C)[C@@H](O[C@@H]2O[C@H](C)C[C@H](N(C)C)[C@H]2O)[C@](C)(OC/C=C/c2ccc3c(c2)c(=O)c(C(N)=O)cn3C2CC2)C[C@@H](C)/C(=N\OC)[C@H](C)[C@H]2OC(=O)O[C@@]21C,0.25,16,≤ 0.008,0.5,0.5,1,> 0.062,>8,32,2,> 0.016,>8,> 2,>8,> 256,0.016,> 0.125,>8,0.062,0.125,MIC (Streptococcus pneumoniae [2]): ≤ 0.008 µg/mL; MBC (Streptococcus pneumoniae [3]): ≤ 0.008 µg/mL; MIC (Streptococcus pyogenes [13]): ≤ 0.002 µg/mL; Selectivity ratio (Streptococcus pyogenes [24]): 2; MIC (Moraxella catarrhalis [25]): 0.5 µg/mL; MBC (Moraxella catarrhalis [26]): 4 µg/mL; Selectivity ratio (Moraxella catarrhalis [27]): 8; AUC(0-inf) [28]: 4770 ng·h/mL; AUC(0-t) [29]: 4600 ng·h/mL; CL/F [30]: 80.8 mL/min/kg; half-life [31]: 4.34 h; MRT [32]: 8.32 h; Tmax [33]: 6.67 h; Cmax [34]: 369 ng/mL; IC50 (Cytochrome P450 3A4): 14.9 µM; Ratio (Rattus norvegicus): 2.5 to 3.6; Ratio [35]: 2.3 to 2.6
CC[C@H]1OC(=O)[C@@](C)(F)C(=O)[C@H](C)[C@@H](O[C@@H]2O[C@H](C)C[C@H](N(C)C)[C@H]2O)[C@](C)(OC)C[C@@H](C)/C(=N\OCC#Cc2ccc3c(c2)c(=O)c(C(N)=O)cn3CC)[C@H](C)[C@H]2OC(=O)O[C@@]21C,1,16,0.125,0.25,0.5,2,> 1,>8,32,2,> 0.016,>8,8,8,128,0.125,> 1,>8,0.125,0.5,MIC (Streptococcus pneumoniae [2]): ≤ 0.008 µg/mL; MBC (Streptococcus pneumoniae [3]): ≤ 0.008 µg/mL; MIC (Streptococcus pyogenes [13]): ≤ 0.002 µg/mL; MBC (Staphylococcus aureus [36]): > 256 µg/mL; Selectivity ratio (Streptococcus pyogenes [24]): 4; MIC (Moraxella catarrhalis [25]): 4 µg/mL; MBC (Moraxella catarrhalis [26]): 32 µg/mL; Selectivity ratio (Moraxella catarrhalis [27]): 8; AUC(0-inf) [28]: 281 ng·h/mL; AUC(0-t) [29]: 228 ng·h/mL; CL/F [30]: 1190 mL/min/kg; half-life [31]: 3.2 h; MRT [32]: 8.53 h; Tmax [33]: 7 h; Cmax [34]: 43.5 ng/mL; IC50 (Cytochrome P450 3A4): 7.32 µM; Ratio (Rattus norvegicus): 2.5 to 3.6; Ratio [35]: 2.3 to 2.6
CC[C@H]1OC(=O)[C@H](C)C(=O)[C@H](C)[C@@H](O[C@@H]2O[C@H](C)C[C@H](N(C)C)[C@H]2O)[C@](C)(OC)C[C@@H](C)C(=O)[C@H](C)[C@H]2N(CCCCn3cnc(-c4cccnc4)c3)C(=O)O[C@]12C [TELITHROMYCIN],0.125 to 0.25,4,0.016 to 0.125,0.25 to 0.5,0.5 to 4,2 - 8,0.125 to 1,>=8,16,4,0.016 to 0.125,>=4 - 8,≥ 1,>=4 - 8,> 256,0.031,> 0.25,>8,0.25,1,Selectivity ratio (Streptococcus pneumoniae [37]): 1 - 4; Selectivity ratio (Streptococcus pyogenes [24]): 4; MIC (Moraxella catarrhalis [25]): 0.25 µg/mL; MBC (Moraxella catarrhalis [26]): > 2 µg/mL; Selectivity ratio (Moraxella catarrhalis [27]): >8; AUC(0-inf) [28]: 927 ng·h/mL; AUC(0-t) [29]: 897 ng·h/mL; CL/F [30]: 363 mL/min/kg; half-life [31]: 1.22 h; MRT [32]: 3.27 h; Tmax [33]: 2 h; Cmax [34]: 204 ng/mL; IC50 (Cytochrome P450 3A4): 11.8 µM
